In ChEMBL document CHEMBL4765399, “Design, synthesis, and biological evaluation of 5-((8-methoxy-2-methylquinolin-4-yl)amino)-1H-indole-2-carbohydrazide derivatives as novel Nur77 modulators” (Eur J Med Chem, 2020):
The source made the active and inactive calls. No cut-off for these calls is given here.

Assays:
L02 = assay: Cytotoxicity against human L02 cells assessed as reduction in cell viability incubated for 48 hrs by MTT assay; assay type: cell-based; conditions: L02, 48 h
Summary of the method: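 MTT assay after 48 h exposure at six concentrations, range chosen by cytotoxicity. Inhibition = (ODcontrol − ODtest)/ODcontrol × 100%; IC50 is the concentration halving OD versus untreated cells. Means ± SD of three independent determinations. HepG2 and SMMC-7721 grown in DMEM, QGY-7703 and LO2 in RPMI 1640, with 10% FBS at 37 °C.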

SMMC-7721 [1] = assay: Upregulation of Nur77 expression in human SMMC-7721 cells incubated for 6 hrs by Western blot analysis; assay type: functional, cell-based; conditions: dose 0.5-2 µM
Summary of the method: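 HepG2, QGY-7703 and SMMC-7721 cells treated with the indicated concentrations for 6 h. HepG2 also given 2.0 µM over a time course. Lysis in RIPA with protease and phosphatase inhibitors; 40-80 µg protein by SDS-PAGE, nitrocellulose transfer. Membranes blocked with 5% milk, primary antibody overnight, HRP secondary, chemiluminescence. GAPDH as loading control.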

[2] = target: T1, Nuclear receptor subfamily 4immunitygroup A member 1 (Homo sapiens, UniProt P22736); assay: Modulation of Nur77 in human HepG2 cells assessed as induction of endoplasmic reticulum translocation at 2 uM incubated for 6 hrs by ER-tracker based confocal microscopy; assay type: subcellular; conditions: filed as modulator
Summary of the method: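 HepG2 exposed to 2.0 µM for 6 h, then co-stained with Nur77 antibody and ER tracker; confocal imaging.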

HepG2 [3] = assay: Antiproliferative activity against human HepG2 cells assessed as reduction in cell viability at 2 uM by MTT assay; assay type: functional, cell-based; conditions: time 12-48 hrs, TDE = time-dependent effect
Summary of the method: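 Cells treated with 2.0 µM over a time course; viability read by MTT. HepG2, SMMC-7721 kept in DMEM, QGY-7703 in RPMI 1640, with 10% FBS at 37 °C and 5% CO2.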

HepG2 [4] = assay: Induction of apoptosis in human HepG2 cells assessed as live cells at 2 uM incubated for 12 hrs by Annexin V-FITC/PI staining based flow cytometry (reference value: 90.7 to 94%); assay type: functional
SMMC-7721 [5] = assay: Induction of autophagy in human SMMC-7721 cells assessed as increase in Beclin 1 expression measured at 12 hrs by Western blot analysis; assay type: functional, cell-based; conditions: dose 0.5-2 µM
Summary of the method: (§1)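 HepG2, QGY-7703 and SMMC-7721 treated with graded concentrations for 12 h. Lysed in RIPA with inhibitors; 40-80 µg protein separated by SDS-PAGE, blotted to nitrocellulose, blocked 1 h in 5% milk, primary antibodies overnight (LC3, Beclin1, Bip, CHOP, TRB3), HRP secondaries, chemiluminescence.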

HepG2 [6] = assay: Induction of autophagy in Nur77 knockout human HepG2 cells assessed as increase in Beclin 1 expression at 2 uM measured after 6 to 12 hrs by Western blot analysis; assay type: functional, cell-based; conditions: time 6-12 hrs
Summary of the method: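 Scrambled-control and shNur77 HepG2 given DMSO or 2.0 µM for 6 or 12 h; immunoblotting of RIPA lysates for LC3, Beclin1 and Nur77 after SDS-PAGE and nitrocellulose transfer, chemiluminescent detection.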

QGY-7703 [7] = assay: Induction of endoplasmic reticulum stress in human QGY-7703 cells assessed as increase in bip protein expression incubated for 12 hrs by Western blot analysis; assay type: functional, cell-based; conditions: dose 0.5-2 µM; summary of the method: as §1
SMMC-7721 [8] = assay: Induction of endoplasmic reticulum stress in human SMMC-7721 cells assessed as increase in bip protein expression incubated for 12 hrs by Western blot analysis; assay type: functional, cell-based; conditions: dose 0.5-2 µM; summary of the method: as §1
QGY-7703 [9] = assay: Induction of endoplasmic reticulum stress in human QGY-7703 cells assessed as increase in CHOP protein expression incubated for 12 hrs by Western blot analysis; assay type: functional, cell-based; conditions: dose 0.5-2 µM; summary of the method: as §1
SMMC-7721 [10] = assay: Induction of endoplasmic reticulum stress in human SMMC-7721 cells assessed as increase in TRB3 protein expression incubated for 12 hrs by Western blot analysis; assay type: functional, cell-based; conditions: dose 0.5-2 µM; summary of the method: as §1
HepG2 [11] = assay: Induction of apoptosis in human HepG2 cells assessed as cleaved caspase-3 expression at 2 uM pretreated with autophagy inhibitor, 3-methyladenine for 2 hrs followed by incubation with compound for 12 hrs by Western blot analysis; assay type: functional, cell-based
Summary of the method: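 HepG2 cells grown to confluence were pretreated 2 h with 2 mM 3-MA (autophagy inhibitor) or 2 mM 4-PBA (ER stress inhibitor), then exposed to compound for 12 h. Proteins (40–80 µg, RIPA lysate) were resolved by SDS-PAGE and blotted for PARP, cleaved caspase-3/-9, Bcl-2 and Bax, with chemiluminescent detection.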

HepG2 [12] = assay: Antitumor activity against human HepG2 cells xenografted in BALB/c mouse assessed as tumor growth inhibition at 10 mg/kg/day, ip administered for 15 days; assay type: functional; conditions: 360 h, time 15 day
Summary of the method: (§2)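 Subcutaneous flank xenograft of 5×10^6 HepG2 cells in 4-week-old male Balb/c nude mice. At about 100 mm³, 15 mice were randomized into three groups: vehicle, 10 or 20 mg/kg i.p. daily for 15 days. Tumor size was measured every day, and tumors were excised and weighed at the end.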

HepG2 [13] = assay: Antitumor activity against human HepG2 cells xenografted in BALB/c mouse assessed as tumor weight at 20 mg/kg/day, ip administered for 15 days (reference value: 0.86 +/- 0.18 g); assay type: functional; conditions: dose 10 mg/kg/day; time 15 day; in the assay text read “10 mg/kg/day” for “20 mg/kg/day”; summary of the method: as §2
HepG2 [14] = assay: Antitumor activity against human HepG2 cells xenografted in BALB/c mouse assessed as induction of ER stress by measuring increase in CHOP level in tumor tissue at 10 to 20 mg/kg/day, ip administered for 15 days by immunohistochemical analysis; assay type: functional, organism-based; conditions: dose 10-20 mg/kg/day, time 15.0 day
Summary of the method: (§3)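 HepG2 cells (5×10^6) injected subcutaneously into flanks of 4-week-old male Balb/c nude mice. At about 100 mm³, 15 mice were randomized to vehicle, 10 or 20 mg/kg i.p. once daily for 15 days. Tumors were then excised for immunostaining of paraffin sections (5 μm) or for western blot.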

[15] = target: T1, Nuclear receptor subfamily 4immunitygroup A member 1; assay: Binding affinity to Nur77 ligand binding domain (unknown origin) at 10 uM by surface plasmon resonance analysis; conditions: filed as modulator
Summary of the method: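 Single-concentration SPR screen at 10.0 µM against Nur77-LBD; binding given as RU response.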

HepG2 [16] = assay: Induction of apoptosis in human HepG2 cells assessed as late apoptotic cells at 1 uM incubated for 12 hrs by Annexin V-FITC/PI staining based flow cytometry (reference value: 1.1%); assay type: functional
HepG2 [17] = assay: Induction of apoptosis in human HepG2 cells assessed as necrotic cells at 1 uM incubated for 12 hrs by Annexin V-FITC/PI staining based flow cytometry (reference value: 0.068%); assay type: functional
HepG2 [18] = assay: Induction of apoptosis in human HepG2 cells transfected with shNur77 assessed as increase in cleaved PARP level at 2 uM incubated for 12 hrs by Western blot analysis; assay type: functional, cell-based
Summary of the method: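 HepG2 carrying scrambled or Nur77 shRNA exposed to 2.0 µM for 12 h. RIPA lysates with protease/phosphatase inhibitors, 40-80 µg protein by BCA resolved on SDS-PAGE, moved to nitrocellulose, milk-blocked, probed overnight for PARP cleavage and Nur77 with HRP secondaries, chemiluminescent detection.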

HepG2 [19] = assay: Antitumor activity against human HepG2 cells xenografted in BALB/c mouse assessed as induction of ER stress by measuring increase in bip level in tumor tissue at 10 to 20 mg/kg/day, ip administered for 15 days by western blot analysis; assay type: functional, organism-based; conditions: dose 10-20 mg/kg/day, time 15.0 day; summary of the method: as §3

T1 sequence (P22736 whole entry): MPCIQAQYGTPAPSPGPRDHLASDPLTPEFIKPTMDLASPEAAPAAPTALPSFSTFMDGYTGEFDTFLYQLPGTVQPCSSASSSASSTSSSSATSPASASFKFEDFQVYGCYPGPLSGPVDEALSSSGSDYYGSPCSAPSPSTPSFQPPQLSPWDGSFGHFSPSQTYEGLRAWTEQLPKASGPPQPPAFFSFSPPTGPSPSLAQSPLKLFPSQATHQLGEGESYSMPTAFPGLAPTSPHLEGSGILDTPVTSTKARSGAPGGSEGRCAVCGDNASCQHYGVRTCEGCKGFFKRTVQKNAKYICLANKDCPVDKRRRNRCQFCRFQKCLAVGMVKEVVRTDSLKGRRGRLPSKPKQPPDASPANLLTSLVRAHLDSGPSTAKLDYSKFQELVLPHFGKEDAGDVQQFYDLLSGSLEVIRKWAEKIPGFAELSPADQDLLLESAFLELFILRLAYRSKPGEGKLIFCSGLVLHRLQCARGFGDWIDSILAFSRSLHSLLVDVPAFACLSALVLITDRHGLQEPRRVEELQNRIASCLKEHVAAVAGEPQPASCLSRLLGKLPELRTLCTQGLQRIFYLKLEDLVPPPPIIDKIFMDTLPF

Activity [2]: Active | Activity [15]: 91.6 RU
Compound: COc1cccc2c(Nc3ccc4[nH]c(C(=O)N/N=C/c5ccc(SC)cc5)cc4c3)cc(C)nc12
IC50 (L02): > 20 µM | Activity (SMMC-7721 [1]): Dose-dependent effect | Activity (HepG2 [3]): Tde | Activity (HepG2 [4]): 8.8% | Activity (SMMC-7721 [5]): Dose-dependent effect | Activity (HepG2 [6]): Active | Activity (QGY-7703 [7]): Dose-dependent effect | Activity (SMMC-7721 [8]): Dose-dependent effect | Activity (QGY-7703 [9]): Dose-dependent effect | Activity (SMMC-7721 [10]): Dose-dependent effect | Activity (HepG2 [11]): inactive | inhibition in vivo at 10 mg/kg/day (HepG2 [12]): 36.7% | Activity (HepG2 [13]): 0.5 g | Activity (HepG2 [14]): Active | Activity (HepG2 [16]): 16.1% | Activity (HepG2 [17]): 0.41% | Activity (HepG2 [18]): inactive | Activity (HepG2 [19]): Active
